High-throughput results deposited in PubChem BioAssay by The Scripps Research Institute Molecular Screening Center.
Compounds with a hit are over-represented: about 2.3% of the library has one in this group of screens.
OXTR ag: human OXTR agonists, primary screen, fluorescence, CHO-OTR cells, Fluo-8 calcium. Oxytocin receptor (Homo sapiens), P30559. Fluo-8 calcium fluorescence; normalized: DMSO 0%, oxytocin 100%. activation, % at 3 µM. 320,000 tested, 0.32% active. AID 2435, 2010;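 active = activation above the mean of all tested compounds plus 3 SD, cutoff set per screening run, cut at about 20% in these data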;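 note: peak over basal fluorescence ratio from a 100 s FLIPR kinetic read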
TAAR1 ag: human TAAR1 agonists, primary screen, Fluo-8 calcium fluorescence, CHO RD-HGA16 cells | Trace amine-associated receptor 1 (Homo sapiens), Q96RJ0 | activation, % at 3 µM | vehicle wells 0%, saturating PEA agonist 100% | 360,000 tested, 0.99% active;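 active = activation above the mean activation of all test compounds in the run plus 3 SD, cut at about 38% in these data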
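Test system: RD-HGA16 (CHO) cells co-expressing Gα16 and hTAAR1 / Benchmarks: DMSO vehicle as 0%, PEA at EC100 as 100% / Repeats: no replicates (n 1) / Measure: % activation from peak over basal fluorescence ratio, DMSO-to-PEA scaled / Timing: 17-24 h plating, Fluo-8 75 min 37 °C, 30 min RT / Technique: kinetic Fluo-8 calcium fluorescence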
V1R ag counter: agonists of human V1a receptor, primary screen, counter-screen for OXTR agonist project, fluorescence, CHO-V1R cells; Fluo-8 calcium fluorescence, agonist mode; 0% DMSO, 100% 3 nM vasopressin; activation, % at 3 µM; 320,000 tested, 0.25% active;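 active = activation above the mean activation of all tested compounds plus 3 SD, per screening run, cut at about 20% in these data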;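 note: signal is peak over basal fluorescence ratio across a 100 second FLIPR read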
Target sequence (P37288 whole entry, looked up): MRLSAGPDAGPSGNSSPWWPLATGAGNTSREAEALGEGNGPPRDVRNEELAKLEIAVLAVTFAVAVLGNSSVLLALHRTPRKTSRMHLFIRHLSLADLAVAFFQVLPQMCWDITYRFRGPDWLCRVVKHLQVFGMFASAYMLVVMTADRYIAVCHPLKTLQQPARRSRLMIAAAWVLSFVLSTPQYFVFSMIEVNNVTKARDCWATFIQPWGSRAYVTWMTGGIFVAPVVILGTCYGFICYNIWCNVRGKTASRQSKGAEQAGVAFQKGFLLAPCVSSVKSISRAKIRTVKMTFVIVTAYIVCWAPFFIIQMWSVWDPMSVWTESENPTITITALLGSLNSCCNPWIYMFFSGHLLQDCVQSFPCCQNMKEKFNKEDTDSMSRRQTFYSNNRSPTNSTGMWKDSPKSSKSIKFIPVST
TAAR1 antagonist: human TAAR1 antagonists, primary screen, Fluo-8 calcium fluorescence, CHO RD-HGA16 cells. 360,000 tested, 1.5% active. inhibition, % at 3 µM. Trace amine-associated receptor 1 (Homo sapiens), Q96RJ0. AID 624466, 2012. antagonist;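 active = inhibition above a per-plate cutoff, the mean inhibition of test compounds on that plate plus 3 SD, cut at about 49% in these data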;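 note: 0% = DMSO plus EC80 beta-PEA response and 100% = DMSO alone without agonist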
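Assay system: CHO-derived RD-HGA16 cells stably expressing human TAAR1 plus Gα16. Timing: 140 s kinetic read after compound, 140 s after agonist. Technique: kinetic Fluo-8 calcium fluorescence measurement. Measure: % inhibition of agonist calcium response.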
OXTR potentiator: human OXTR potentiators, primary screen, fluorescence, CHO-OTR cells, Fluo-8 calcium; Fluo-8 calcium fluorescence, potentiator mode; 0% = oxytocin EC15, 100% = EC100; 320,000 tested, 0.061% active; Oxytocin receptor (Homo sapiens), P30559; activation, % at 3 µM;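 active = activation above that plate's cutoff, the mean activation of tested compounds plus 3 SD, cut at about 6.6% in these data, passing the limit was not always enough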;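 note: 100% uses oxytocin at 75 nM as the full agonist control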
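Dosing: Single dose, 3.0 µM nominal final compound concentration | Material: Human OTR in CHO cells | Technique: Kinetic Fluo-8 calcium fluorescence | Benchmarks: EC15 oxytocin alone as 0%, 75 nM oxytocin as 100% | Probe or stimulus: Oxytocin at about EC15, sub-maximal agonist stimulus | Incubation: Compound 6 min at room temperature before oxytocin, 100 s read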
TAAR1 ag conf: human TAAR1 agonists, retest of hits, confirmation, Fluo-8 calcium fluorescence, CHO RD-HGA16 cells; shares compounds with TAAR1 ag; 2,400 tested, 82% active; AID 651783, 2012; scaled: DMSO 0%, maximal phenethylamine 100%; activation, % at 3 µM;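 active = activation above a cutoff set at the run's mean compound activation plus 3 SD, cut at about 39% in these data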
Ga16 nonsel ag: nonselective calcium mobilization agonists, CHO-Ga16 cells, counter-screen for hTAAR1 agonist project, cell-based, fluorescence, CHO-Ga16 parental line; activation, % at 3 µM; 2,400 tested, 50% active; shares compounds with TAAR1 ag; Fluo-8 calcium fluorescence; normalized to maximal ATP response, DMSO zero;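 active = activation above the run cutoff, the mean activation over all tested wells plus 3 SD, cut at about 12% in these data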;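 note: 0% = DMSO wells and 100% = maximal ATP response on the peak over basal ratio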
TAAR1 desens: TAAR1 desensitization by agonist hits, confirmation, counter-screen for TAAR1 agonist project, cell-based, fluorescence, tachyphylaxis; shares compounds with TAAR1 ag; CHO RD-HGA16 hTAAR1, Fluo-8 calcium, beta-PEA response inhibition; inhibition, % at 3 µM; 2,400 tested, 46% active;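 active = inhibition above the run cutoff, the mean inhibition of all test compounds plus 3 SD, cut at about 49% in these data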;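 note: beta-PEA stimulus applied at its EC80; loss of beta-PEA calcium signal after compound pretreatment read as receptor desensitization; 0% = DMSO with beta-PEA at EC80 and 100% = DMSO alone without agonist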
Ga16 nonsel ant: inhibition of ATP-evoked calcium response in CHO-Ga16 cells, counter-screen for TAAR1 agonist project, cell-based, fluorescence. shares compounds with TAAR1 ag. CHO-Ga16 ATP-induced calcium, Fluo-8 fluorescence. inhibition, % at 3 µM. 2,400 tested, 39% active;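 active = inhibition above the plate's mean compound inhibition plus 3 SD, computed per plate, cut at about 22% in these data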;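 note: 0% = EC80 ATP with DMSO and 100% = DMSO wells without ATP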
Starred values were filed as active, the others as inactive; / = no result given.

SMILES	OXTR ag	TAAR1 ag	V1R ag counter	TAAR1 antagonist	OXTR potentiator	TAAR1 ag conf	Ga16 nonsel ag	TAAR1 desens	Ga16 nonsel ant
O=C(Nc1nc2c(Cl)ccc(Cl)c2s1)c1ccco1	8	114*	1	70*	-8	107*	89*	92*	62*
O=C(CCN1CCc2ccccc2CC1)c1ccc2c(c1)OCCO2	1	92*	0	85*	-4	115*	4	97*	9
CC1(c2ccc(OC(F)F)cc2)NC(=O)N(CC(=O)Nc2cccc(F)c2)C1=O (configuration not stated)	53*	138*	31*	98*	-16	120*	84*	97*	72*
COc1ccc(CN(C)C(=O)c2cccc(S(=O)(=O)N3CCc4ccccc43)c2)c(OC)c1	-2	0	-1	12	-9	/	/	/	/
COc1cc(C=NCC2OCCc3ccccc32)cc(OC)c1 (configuration not stated)	1	/	1	/	-2	/	0	/	9
COc1cc2c(c(OC)c1OC)C1(CCCCC1)CC2NS(=O)(=O)C(C)C (configuration not stated)	/	92*	/	49*	/	15	3	2	6
Cc1ccccc1-c1nc(P(=O)(c2ccccc2)c2ccccc2)c(N2CCOCC2)o1	-3	8	-1	-38	6	/	/	/	/
CCC(CC)C(=O)Nc1cccc(C(=O)Nc2ccc(OC)cc2[N+](=O)[O-])c1	10	78*	2	77*	-7	45*	6	38	12
COc1ccc(CN(C(=O)CSc2nnc(-c3ccc(F)cc3)o2)c2ccc(F)cc2)cc1	2	0	3	-34	-11	/	/	/	/
CS(=O)(=O)N(CC(=O)N1CCc2ccccc2C1)c1cccc([N+](=O)[O-])c1	0	60*	1	-2	-4	54*	2	13	11
NC(=O)c1nsc(C(=O)N(c2ccccc2)C(C(=O)NC2CCCC2)c2ccncc2)c1N (configuration not stated)	-1	0	-1	-24	-5	/	/	/	/
C[C@]1(O)CC(=O)C=C[C@H]1Nc1ccccc1	/	1	/	-4	/	/	/	/	/
COC(=O)C1=C(C)N(C)C(=NCc2cccc(C(F)(F)F)c2)NC1c1ccc(Cl)cc1 (configuration not stated)	/	22	/	47	/	/	/	/	/
COc1ccc(C2C(C(=O)c3cccs3)=C(O)C(=O)N2c2nnc(C)s2)cc1OC (configuration not stated)	2	/	1	/	2	/	/	/	/
O=C(N/N=C/c1cc([N+](=O)[O-])cc(Br)c1O)C12CC3CCC(CC(C3)C1)C2	2	50*	1	10	-7	66*	54*	23	14
CC(C)N(C[C@@H]1CSCCS(=O)(=O)N1)C1CCCCC1	/	0	/	2	/	/	/	/	/
O=C(Cc1nnc(NC(=O)Nc2ccccc2)s1)NCc1ccccc1	0	60*	0	39	-1	80*	2	64*	10
